Measured values pooled from the literature.
Protocols differ between the studies behind these lines.
Target: Serine/threonine-protein kinase MARK1 (MARK1, Homo sapiens, UniProt Q9P0L2)

Structure (SMILES) | test | setting | quantity | result
CCCCC(=O)Nc1ccc(-c2ccc3ncn(CCC)c(=O)c3c2)cn1 | binding, competition with immobilised ligand | 0.5 µM | remaining binding | 81%
C[C@H]1CC[C@H](n2c3cnccc3c3cnc(Nc4ccc5c(n4)CCN(C(=O)CO)C5)nc32)CC1 | cell-free assay | 1 µM | remaining signal | 66%
CC#CC(=O)N1CCC[C@H]1c1nc(-c2ccc(C(=O)Nc3ccccn3)cc2)c2c(N)nccn12 | enzyme activity, inhibitor | 1 µM | inhibition | 10%
Cc1ccc(NC(=O)c2ccnc(C(F)(F)F)c2)cc1-c1cc(OCCO)nc(N2CCOCC2)c1 | binding | 1 µM | remaining binding | 100%
CO[C@@H]1[C@H](N(C)C(=O)c2ccccc2)C[C@H]2O[C@]1(C)n1c3ccccc3c3c4c(c5c6ccccc6n2c5c31)C(=O)NC4 | enzyme activity, inhibitor | 1 µM | inhibition | 96%
C#Cc1cc(-c2cc(Nc3nc(N[C@@H](C)c4ccc(F)cn4)ncc3Cl)n[nH]2)ccc1C=O | enzyme activity, inhibitor | 0.2 µM | inhibition | 8.26%
COc1ccc2oc(-c3ccc4nc(N)oc4c3)c/c(=N\c3ccccc3NC(=O)CCN)c2c1 | binding | 1 µM | remaining binding | 103%
C1=C/COCc2cc(ccc2OCCN2CCCC2)Nc2nccc(n2)-c2cccc(c2)COC/1 | binding | 0.1 µM | remaining binding | 100%
